Assay results from ChEMBL document CHEMBL1141647, “Novel ofloxacin derivatives: synthesis, antimycobacterial and toxicological evaluation” (Bioorg Med Chem Lett, 2008).
In brackets after ≈: the same amount, converted by molar mass.

Columns and labels:
[1] = tested on: Mycobacterium tuberculosis; test: Antimycobacterial activity against multidrug resistant Mycobacterium tuberculosis by agar dilution method; format: functional
Summary of the method: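 MIC99 was taken as the lowest concentration giving complete inhibition of bacterial growth.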

[2] = Selectivity index, Ratio of IC50 for human Vero cells to MIC99 for multidrug resistant Mycobacterium tuberculosis; format: functional

SMILES | MIC99 [1] [µM] | Selectivity index [2]
CC1COc2c(N3CCN(C(c4ccccc4)c4ccc(Cl)cc4)CC3)c(F)c([N+](=O)[O-])c3c(=O)c(C(=O)O)cn1c23 (stereo not given) | 2.63 (≈ 1.56 µg/mL) | –
CC1COc2c(N3CCN(C(=O)c4ccco4)CC3)c(F)c([N+](=O)[O-])c3c(=O)c(C(=O)O)cn1c23 (stereo not given) | 1.6 (≈ 0.778 µg/mL) | –
COc1cc2c(cc1OC)CN(c1c(F)c([N+](=O)[O-])c3c(=O)c(C(=O)O)cn4c3c1OCC4C)CC2 (stereo not given) | 3.12 (≈ 1.56 µg/mL) | –
CC1COc2c(N3CCn4cc(C(=O)O)nc4C3)c(F)c(N)c3c(=O)c(C(=O)O)cn1c23 (stereo not given) | 1.76 (≈ 0.78 µg/mL) | –
CC1COc2c(N3CCC4(CC3)OCCO4)c(F)c([N+](=O)[O-])c3c(=O)c(C(=O)O)cn1c23 (stereo not given) | 0.09 (≈ 0.0404 µg/mL) | –
CC1COc2c(N3CCC4(CC3)OCCO4)c(F)cc3c(=O)c(C(=O)O)cn1c23 (stereo not given) | 0.09 (≈ 0.0364 µg/mL) | –
CC1COc2c(N3CCN(C(=O)C4COc5ccccc5O4)CC3)c(F)c([N+](=O)[O-])c3c(=O)c(C(=O)O)cn1c23 (stereo not given) | 1.41 (≈ 0.782 µg/mL) | –
CC1COc2c(N3CCn4cc(C(=O)O)nc4C3)c(F)cc3c(=O)c(C(=O)O)cn1c23 (stereo not given) | 0.44 (≈ 0.188 µg/mL) | –
CC1COc2c(N3CCC(n4c(=O)[nH]c5cc(Cl)ccc54)CC3)c(F)cc3c(=O)c(C(=O)O)cn1c23 (stereo not given) | 0.76 (≈ 0.39 µg/mL) | –
CC1COc2c(N3CCC(O)(c4ccc(Cl)cc4)CC3)c(F)c([N+](=O)[O-])c3c(=O)c(C(=O)O)cn1c23 (stereo not given) | 3.01 (≈ 1.56 µg/mL) | –
CC1CN(c2c(F)c([N+](=O)[O-])c3c(=O)c(C(=O)O)cn4c3c2OCC4C)CC(C)O1 (stereo not given) | 3.7 (≈ 1.56 µg/mL) | –
CC1CN(c2c(F)cc3c(=O)c(C(=O)O)cn4c3c2OCC4C)CC(C)O1 (stereo not given) | 8.3 (≈ 3.12 µg/mL) | –
CC1COc2c(N3CCN(Cc4ccc5c(c4)OCO5)CC3)c(F)c([N+](=O)[O-])c3c(=O)c(C(=O)O)cn1c23 (stereo not given) | 5.95 (≈ 3.13 µg/mL) | –
CC1COc2c(N3CCc4ccccc4C3C(=O)NC(C)(C)C)c(F)c([N+](=O)[O-])c3c(=O)c(C(=O)O)cn1c23 (stereo not given) | 1.45 (≈ 0.781 µg/mL) | –
CC1COc2c(N3CCC4(CC3)OCCO4)c(F)c(N)c3c(=O)c(C(=O)O)cn1c23 (stereo not given) | 3.72 (≈ 1.56 µg/mL) | –
CC1COc2c(N3CCSCC3)c(F)c([N+](=O)[O-])c3c(=O)c(C(=O)O)cn1c23 (stereo not given) | 1.91 (≈ 0.782 µg/mL) | –
CC1COc2c(N3CCc4ccccc4C3C(=O)NC(C)(C)C)c(F)cc3c(=O)c(C(=O)O)cn1c23 (stereo not given) | 3.16 (≈ 1.56 µg/mL) | –
CC1COc2c(N3CCSCC3)c(F)cc3c(=O)c(C(=O)O)cn1c23 (stereo not given) | 8.59 (≈ 3.13 µg/mL) | –
CC1COc2c(N3CCN(C)C(c4ccccc4)C3)c(F)c([N+](=O)[O-])c3c(=O)c(C(=O)O)cn1c23 (stereo not given) | 3.23 (≈ 1.56 µg/mL) | –
CC1COc2c(N3CCn4cc(C(=O)O)nc4C3)c(F)c([N+](=O)[O-])c3c(=O)c(C(=O)O)cn1c23 (stereo not given) | 0.09 (≈ 0.0426 µg/mL) | >1467
CC1COc2c(N3CCC(n4c(=O)[nH]c5cc(Cl)ccc54)CC3)c(F)c([N+](=O)[O-])c3c(=O)c(C(=O)O)cn1c23 (stereo not given) | 0.34 (≈ 0.19 µg/mL) | –
COc1cc2c(cc1OC)CN(c1c(F)cc3c(=O)c(C(=O)O)cn4c3c1OCC4C)CC2 (stereo not given) | 3.43 (≈ 1.56 µg/mL) | –
NNC(=O)c1ccncc1 [ISONIAZID] | 45.6 (≈ 6.25 µg/mL) | –
CC1COc2c(N3CCN(C)CC3)c(F)cc3c(=O)c(C(=O)O)cn1c23 (stereo not given) [OFLOXACIN] | 34.6 (≈ 12.5 µg/mL) | –
